In the library only some 2.4% were active in any assay of this set; here they are far more common.
MOR-DOR ag = agonists of human mu-delta opioid receptor heterodimerization. P35372+P41143. cells, OPRM1-OPRD1 heterodimerization, luminescence. activation, % at 9.3 µM. hit rate 0.3% among 340,000; in the data active = activation above about 18%;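 note: 0% = vehicle-treated cells and 100% = reference agonist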
MC4R barr agon = human MC4R agonism via beta-arrestin; P32245; U2OS MC4R beta-arrestin complementation, luminescence; percent of melanotan II response, DMSO zero; activation, % at 8.9 µM; hit rate 0.98% among 360,000;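 active = activation above a per-plate cutoff, the mean activation of sample wells on that plate plus 3 SD, cut at about 8% in these data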
Target sequence (P32245 whole entry, looked up): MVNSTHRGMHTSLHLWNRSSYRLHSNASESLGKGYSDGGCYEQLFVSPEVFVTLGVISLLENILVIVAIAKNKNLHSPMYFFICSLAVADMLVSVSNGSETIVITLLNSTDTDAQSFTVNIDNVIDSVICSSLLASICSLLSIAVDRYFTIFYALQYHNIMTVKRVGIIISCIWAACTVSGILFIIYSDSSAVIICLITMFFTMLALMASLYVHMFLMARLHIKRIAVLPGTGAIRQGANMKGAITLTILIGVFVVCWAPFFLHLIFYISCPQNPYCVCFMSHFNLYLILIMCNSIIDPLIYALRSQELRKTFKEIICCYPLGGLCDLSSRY
HTR5A ag ctr = activates human HTR5A in OPRM1-OPRD1 agonist counter-screen; P47898; HTR5A agonist assay, luminescence, cell-based; activation, % at 9.3 µM; hit rate 0.61% among 340,000; AID 504692; in the data active = activation mostly above about 9.5%, no sharp cut-off; inactive = mostly below about 7.6%;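 note: 0% = cells with vehicle only and 100% = reference agonist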
MOR-DOR inv ag = inverse agonist of human OPRM1-OPRD1 heterodimerization | P35372+P41143 | inhibition, % at 9.3 µM | AID 504357 | hit rate 0.21% among 340,000 | cell-based MOR-DOR heterodimer luminescence, inverse agonism; in the data active = inhibition above about 22%, passing the limit was not always enough;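 note: 0% = cells with DMSO and 100% = wells without cells with DMSO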
MC4R antagonist = blocks human MC4R cAMP signaling. AID 540295. MC4R-expressing cells, MTII-stimulated cAMP, LANCE TR-FRET. P32245. inhibition, % at 6.5 µM. hit rate 0.48% among 360,000;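 active = inhibition above its plate's cutoff, the mean of tested wells on that plate plus 3 SD, cut at about 29% in these data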;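 note: 0% = Melanotan II alone and 100% = Melanotan II plus saturating MCL0020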
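Material – human MC4R-expressing U2OS cells · Repeats – no replicates · Detection – TR-FRET with Eu-cAMP and labeled anti-cAMP, 671 nm · Times – compound 30 min, challenge 1 h, detection 1 h · Compound – single nominal compound dose of 6.5 µM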
HTR5A inv ag = counter-screen for OPRM1-OPRD1 inverse agonists: human HTR5A inverse agonism; P47898; HTR5A cell line, luminescence; inhibition, % at 9.3 µM; hit rate 0.083% among 340,000; in the data active = inhibition mostly above about 23%, no sharp cut-off; inactive = mostly below about 18%;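 note: 0% = cells with DMSO and 100% = no-cell wells with DMSO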
cAMP nonselect = nonselective cAMP signaling inhibitor, MC4R antagonist counter-screen; shares compounds with MC4R antagonist; parental U2OS, forskolin cAMP, LANCE TR-FRET; inhibition, % at 6.5 µM; hit rate 26% among 1,600; AID 602193;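 active = mean inhibition over triplicates above the low-control well mean plus 3 SD, set per campaign, cut at about 13% in these data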;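 note: signal is single emission at 671 nm which falls as cellular cAMP rises; 0% = forskolin-stimulated wells and 100% = buffer without forskolin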
MC4R antag conf = human MC4R cAMP antagonism confirmation; hit rate 27% among 1,600; inhibition, % at 6.5 µM; shares compounds with MC4R antagonist; MC4R-expressing cells, MTII-stimulated cAMP, TR-FRET; AID 602195; in the data active = inhibition above about 29%;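 note: 0% = agonist stimulated wells alone and 100% = agonist stimulated wells plus saturating reference antagonist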
The depositor's hits bear a star; / = not tested or not shown; + = active, no number.

SMILES	MOR-DOR ag	MC4R barr agon	HTR5A ag ctr	MOR-DOR inv ag	MC4R antagonist	HTR5A inv ag	cAMP nonselect	MC4R antag conf
COc1ccccc1C(=O)NC(=S)N1CCc2ccccc21	-3	0	-1	16	30*	26	-6	-4
CC1=NNC(=O)C1CCC(=O)N/N=C/c1ccc(Cl)cc1Cl (stereo unspecified)	-3	0	4	13	-1	-35	/	/
O=C(COC(=O)CNC(=O)c1cccc([N+](=O)[O-])c1)Nc1nc2ccccc2s1	0	-2	-7	-2	31*	23	7	13
CC1(C)CC[C@]2(C(=O)O)CC[C@]3(C)C(=CC[C@@H]4[C@@]5(C)CC[C@H](O[C@@H]6O[C@H](C(=O)O)[C@@H](O)[C@H](O[C@@H]7OC[C@H](O)[C@H](O)[C@H]7O)[C@H]6O)C(C)(C)[C@@H]5CC[C@]43C)[C@@H]2C1	10	-2	7	-55	111*	-19	36*	22
C=CCN(C(=O)CNS(=O)(=O)c1ccccc1)C(C(=O)NCCOC)c1cccnc1 (stereo unspecified)	0	1	-2	2	29*	-13	-1	-6
CCOC(=O)c1c(NC(=O)C(C)OC(=O)C2=COCCO2)sc2c1CCCC2 (stereo unspecified)	3	0	8	-10	36*	-20	0	19
COc1ccccc1Cn1c(=S)[nH]c2ccc(F)cc2c1=O	0	-2	0	2	65*	0	50*	100*
COc1ccc(C(C)=O)cc1Cn1c(=O)cc(C)[nH]c1=O	0	1	-3	3	30*	-14	-2	-9
CNC(=O)c1c(NC(=O)c2cccc(N3C(=O)CCC3=O)c2)sc2c1CCCC2	0	1	2	0	2	-5	/	/
O=C(Cn1nc(C(F)(F)F)c2c1CCC2)NCc1ccc(Cl)cc1	0	2	-4	-1	8	3	/	/
CCOC(=O)Cc1cc(=O)n2[nH]cc(-c3ccc(Cl)cc3)c2n1	-1	-1	-6	7	30*	15	1	3
O=[N+]([O-])c1cc(/C=N/NC(=S)Nc2ccccc2Cl)ccc1Cl	6	-1	1	-30	-11	13	/	/
Nc1sc2c([n+]1CCCS(=O)(=O)[O-])CCCC2	0	-1	-1	1	-4	2	/	/
CC1=NOC(=O)/C1=C\c1ccc(-c2ccccc2Br)o1	4	-3	-1	-19	62*	2	9	11
COc1ccc(-c2cc3ccc(F)cc3cn2)cc1	3	1	3	-18	2	-4	/	/
CCOC(=O)C1CCCN(Cc2nc(CC3CC3)no2)C1 (stereo unspecified)	0	0	3	0	8	1	/	/
Cc1ccc2[nH]c3c(=S)nc[nH]c3c2c1	1	-2	-2	-7	48*	5	13	11
O=C(NC(=S)Nc1cccc([N+](=O)[O-])c1)c1ccccc1	/	0	/	/	33*	/	1	-9
O=C(Oc1ccc(C(=S)N2CCOCC2)cc1)c1ccc([N+](=O)[O-])cc1	1	0	-4	-5	34*	17	-1	-18
COc1ccc2[nH]c(=O)c(-c3nnn(-c4ccccc4)n3)cc2c1	-1	1	1	4	2	19	/	/
C/C(=N/Nc1ccnc2cc(Cl)ccc12)c1ccc(O)cc1	8	6	4	-45	12	8	/	/
O=C(CSc1nc2ccccc2n1CCc1ccccc1)N1CCOCC1	0	-1	1	2	33*	5	0	10
Cc1cccc(C(=O)Nc2nnc(S(=O)(=O)N3CCC(C)CC3)s2)c1	-3	-1	1	13	50*	4	8	16
CC(C)(C)C(=O)COC(=O)c1ccc2c(c1)C(=O)N(Cc1ccco1)C2=O	1	-1	-3	-6	37*	-17	-3	-3
O=C(CSC1=NCCS1)Nc1ccc(F)cc1	/	0	/	/	-5	/	/	/
SMILES	MOR-DOR ag	MC4R barr agon	HTR5A ag ctr	MOR-DOR inv ag	MC4R antagonist	HTR5A inv ag	cAMP nonselect	MC4R antag conf
COc1ccc(-n2c(CN3CCC(C)CC3)nc3ccc([N+](=O)[O-])cc3c2=O)c(OC)c1	1	0	-1	-3	34*	13	0	-9
C[C@@]12C(=O)N(Cc3ccccc3)CC(=O)N1[C@H]1c3ccccc3OC[C@@H]1[C@@H]2c1ccccc1	2	1	3	-15	29*	-13	0	4
O=C(COC(=O)c1cccnc1)Nc1ccccc1	-3	-3	3	12	2	-8	/	/
CCOC(=O)c1c(NC(=O)Cn2nc(C(F)F)cc2C(F)F)sc(C)c1C	2	-1	-3	-13	16	-15	/	/
CCOC(=O)CC1C(=O)NCCN1C(=S)Nc1ccccc1 (stereo unspecified)	-1	2	8	4	29*	-40	-7	-22
Cc1cc(C)nc(N/N=C/C2=C(N3CCOCC3)C(=C\c3ccc(Cl)cc3)/CC2)n1	-1	-4	-1	6	8	5	/	/
C=C1C(=O)C23CCC4C(C)(C(=O)OC)CCCC4(C)C2CCC1(O)C3 (stereo unspecified)	-5	0	2	24	40*	-8	22*	38*
O[C@H]1C[C@H](c2ccc(Cl)cc2)N(Cc2cccs2)C[C@@H]1n1cc(-c2ccc(F)cc2)nn1	/	0	/	/	5	/	/	/
O=C(CCS(=O)(=O)c1ccc(F)cc1)N1CCOCC1	-2	-1	2	9	-4	-22	/	/
COc1ccc(-c2cc3nc(-c4ccccc4)cc(N4CCN(C(=O)c5ccoc5)CC4)n3n2)cc1	/	2	/	/	6	/	/	/
CCOC(=O)C1=C(c2ccccc2)NC(=O)NC1c1ccc(OC)c(OC)c1 (stereo unspecified)	-1	0	-1	3	33*	2	-1	-7
C#CCOCCOCCOCCNc1nc(N2CCN(C(=O)CCCCCCCCCCNC(=O)[C@H](CCCCN)n3cc(C[C@@H](C)CC)nn3)CC2)nc(N2CCN(C(=O)CCCCCCCCCCNC(=O)[C@H](CCCCN)n3cc(C[C@@H](C)CC)nn3)CC2)n1	11	0	1	-61	75*	-3	34*	84*
N#CC(C#N)=C1C=CC=CN1/C(=C\c1ccco1)C(=O)c1ccccc1	-7	-3	-4	36*	38*	-8	14*	26
Cc1cc(Br)c2nc3c(c(C(=O)O)c2c1)CCCCC3	1	3	7	-8	+	-18	+	/
Cc1ccccc1N1C(=O)c2cccc([N+](=O)[O-])c2C1=O	0	-1	0	-1	32*	1	14*	12

High-throughput results (PubChem BioAssay)
